From ChEMBL document CHEMBL3352788, “Characterization of selective exosite-binding inhibitors of matrix metalloproteinase 13 that prevent articular cartilage degradation in vitro” (J Med Chem, 2014)

Experiments:
[1] = target: Collagenase 3 (Homo sapiens, UniProt P45452); assay: Inhibition of full-length recombinant human MMP-13 assessed as prevention of bovine type-2 collagen degradation at 10 uM after 18 hrs by cartilage explant assay
In short: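 Bovine articular cartilage pieces (~3 mm2) were made nonviable by three freeze–thaw cycles in LN2 and trypsin-digested for 4 h to remove aggrecan. They were then incubated with 100 nM MMP-13 ± compound for 18 h at 37 °C, 5% CO2, in triplicate at a single concentration. Released collagen fragments were measured by C1,2C ELISA and normalized to undigested and MMP-13-digested controls.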

[2] = target: Angiotensin-converting enzyme (Homo sapiens) (UniProt P12821); assay: Inhibition of recombinant human ACE using RPFNYLAK substrate up to 20 uM
In short: (§1)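 Outsourced microfluidic protease panel. Compound was preincubated with each protease for 30 min at 25 °C, then peptide substrate was added for 3 h at 25 °C and quenched with SDS/EDTA/iodoacetate. Substrate-to-product conversion was measured on LabChip. Compounds were tested singly in a 12-point 3-fold dilution series, top 20 μM (5 μM for two reference compounds).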

[3] = target: Procathepsin L (Homo sapiens) (UniProt P07711); assay: Inhibition of recombinant human cathepsin L using GGALRAG substrate at up to 20 uM after 3 hrs
In short: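 Each protease was preincubated 30 min at 25 °C with compound in its assay buffer. Peptide substrate was then added and the reaction ran 3 h at 25 °C before quenching with SDS/EDTA/iodoacetate. Substrate-to-product conversion (%) was read by microfluidic electrophoresis. Compounds were tested in singlicate as 12-point 3-fold dilutions from 20 μM to 0.1 nM. IC50 was taken as the concentration giving 50% of no-compound control activity.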

[4] = target: T1, Caspase-2 (Homo sapiens) (UniProt P42575); assay: Inhibition of recombinant human caspase 2 using DEVDAA substrate at up to 20 uM after 3 hrs; in short: as §1
T1 sequence (whole entry): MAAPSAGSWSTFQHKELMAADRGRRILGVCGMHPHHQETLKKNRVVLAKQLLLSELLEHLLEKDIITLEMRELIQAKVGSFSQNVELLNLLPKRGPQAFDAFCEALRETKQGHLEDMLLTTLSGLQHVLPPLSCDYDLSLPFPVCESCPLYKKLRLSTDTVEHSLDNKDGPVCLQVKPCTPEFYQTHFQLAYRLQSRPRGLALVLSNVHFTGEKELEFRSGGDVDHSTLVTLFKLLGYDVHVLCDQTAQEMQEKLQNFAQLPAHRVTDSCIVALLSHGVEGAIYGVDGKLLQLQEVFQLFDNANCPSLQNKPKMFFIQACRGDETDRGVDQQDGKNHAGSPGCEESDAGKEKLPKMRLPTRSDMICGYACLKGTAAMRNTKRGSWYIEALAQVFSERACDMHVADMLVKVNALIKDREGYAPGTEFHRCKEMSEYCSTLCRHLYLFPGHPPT

[5] = target: Cathepsin D (Homo sapiens) (UniProt P07339); assay: Inhibition of recombinant human cathepsin D using EVNLDAEFRK substrate at up to 20 uM after 3 hrs; in short: as §1
[6] = tested on: Liver microsome; assay: Half life in rat liver microsomes by LC-MS/MS analysis; format: ADME
In short: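 Compound at 1 μM with 1 mg/mL liver microsomes in 100 mM potassium phosphate pH 7.4 at 37 °C with shaking. Reaction started with 1 mM NADPH (final). Aliquots were taken at 0, 5, 10, 20, 40 and 60 min and quenched in acetonitrile. Parallel incubations without NADPH were run.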

[7] = target: T2, Cytochrome P450 3A4 (Homo sapiens, UniProt P08684); assay: Inhibition of CYP3A4 (unknown origin) using midazolam substrate; format: ADME
In short: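 Reactions stopped with acetonitrile/0.1% formic acid plus labelled internal standard. Metabolite measured by LC-MS area ratio. IC50 by linear interpolation.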

[8] = target: Prothrombin (Homo sapiens) (UniProt P00734); assay: Inhibition of recombinant human thrombin using PRTLT substrate at up to 5 uM after 3 hrs
In short: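 In this microfluidic protease panel, enzyme and compound were preincubated 30 min at 25 °C. The peptide substrate was added and the reaction was incubated 3 h at 25 °C, then quenched (SDS, EDTA, iodoacetate). Activity was read as % substrate converted to product. Dose–response was singlicate, 12-point 3-fold dilutions spanning 5 μM to 0.028 nM. IC50 was the concentration leaving 50% activity relative to no-compound control.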

[9] = target: T3, Caspase-5 (Homo sapiens) (UniProt P51878); assay: Inhibition of recombinant human caspase 5 using LEHDGP substrate at up to 5 uM after 3 hrs; in short: as §1
T3 sequence (whole entry): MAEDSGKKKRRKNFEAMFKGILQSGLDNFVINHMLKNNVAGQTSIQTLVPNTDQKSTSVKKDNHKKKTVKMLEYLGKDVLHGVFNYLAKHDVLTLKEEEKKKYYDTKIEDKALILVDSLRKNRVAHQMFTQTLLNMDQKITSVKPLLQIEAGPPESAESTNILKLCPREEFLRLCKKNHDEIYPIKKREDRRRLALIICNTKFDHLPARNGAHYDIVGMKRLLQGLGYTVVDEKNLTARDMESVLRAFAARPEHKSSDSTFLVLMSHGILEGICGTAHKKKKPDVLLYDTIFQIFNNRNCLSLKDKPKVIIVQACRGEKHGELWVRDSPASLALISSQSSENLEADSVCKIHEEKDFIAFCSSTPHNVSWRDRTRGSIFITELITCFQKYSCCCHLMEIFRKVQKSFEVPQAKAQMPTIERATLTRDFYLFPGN

[10] = target: T4, Caspase-7 (Homo sapiens) (UniProt P55210); assay: Inhibition of recombinant human caspase 7 using DEVDAA substrate at up to 5 uM after 3 hrs; in short: as §1
T4 sequence (whole entry): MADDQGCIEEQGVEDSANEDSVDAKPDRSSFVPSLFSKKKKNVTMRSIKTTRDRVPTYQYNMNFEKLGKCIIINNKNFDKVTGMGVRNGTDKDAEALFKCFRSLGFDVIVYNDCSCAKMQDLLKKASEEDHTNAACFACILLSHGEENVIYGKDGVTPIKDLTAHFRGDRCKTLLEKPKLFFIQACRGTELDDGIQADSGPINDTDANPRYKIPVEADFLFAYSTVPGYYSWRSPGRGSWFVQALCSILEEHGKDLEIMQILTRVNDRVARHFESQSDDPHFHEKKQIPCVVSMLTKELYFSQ

[11] = target: T2, Cytochrome P450 3A4; assay: Inhibition of CYP3A4 (unknown origin) using testosterone substrate at 20 uM; format: ADME
In short: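 Human liver microsomes with probe substrate and an NADPH-regenerating system in 0.1 M potassium phosphate pH 7.4 at 37 °C, run in duplicate. Inhibitor at 0–20 μM (0–2.5 μM for one compound), eight concentrations. Reactions were stopped with acetonitrile/formic acid containing isotope-labelled internal standard, and metabolite area ratios were compared with and without inhibitor. IC50 was taken by linear interpolation between bracketing concentrations.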

Sequence of Angiotensin-converting enzyme (Homo sapiens) (P12821 whole entry): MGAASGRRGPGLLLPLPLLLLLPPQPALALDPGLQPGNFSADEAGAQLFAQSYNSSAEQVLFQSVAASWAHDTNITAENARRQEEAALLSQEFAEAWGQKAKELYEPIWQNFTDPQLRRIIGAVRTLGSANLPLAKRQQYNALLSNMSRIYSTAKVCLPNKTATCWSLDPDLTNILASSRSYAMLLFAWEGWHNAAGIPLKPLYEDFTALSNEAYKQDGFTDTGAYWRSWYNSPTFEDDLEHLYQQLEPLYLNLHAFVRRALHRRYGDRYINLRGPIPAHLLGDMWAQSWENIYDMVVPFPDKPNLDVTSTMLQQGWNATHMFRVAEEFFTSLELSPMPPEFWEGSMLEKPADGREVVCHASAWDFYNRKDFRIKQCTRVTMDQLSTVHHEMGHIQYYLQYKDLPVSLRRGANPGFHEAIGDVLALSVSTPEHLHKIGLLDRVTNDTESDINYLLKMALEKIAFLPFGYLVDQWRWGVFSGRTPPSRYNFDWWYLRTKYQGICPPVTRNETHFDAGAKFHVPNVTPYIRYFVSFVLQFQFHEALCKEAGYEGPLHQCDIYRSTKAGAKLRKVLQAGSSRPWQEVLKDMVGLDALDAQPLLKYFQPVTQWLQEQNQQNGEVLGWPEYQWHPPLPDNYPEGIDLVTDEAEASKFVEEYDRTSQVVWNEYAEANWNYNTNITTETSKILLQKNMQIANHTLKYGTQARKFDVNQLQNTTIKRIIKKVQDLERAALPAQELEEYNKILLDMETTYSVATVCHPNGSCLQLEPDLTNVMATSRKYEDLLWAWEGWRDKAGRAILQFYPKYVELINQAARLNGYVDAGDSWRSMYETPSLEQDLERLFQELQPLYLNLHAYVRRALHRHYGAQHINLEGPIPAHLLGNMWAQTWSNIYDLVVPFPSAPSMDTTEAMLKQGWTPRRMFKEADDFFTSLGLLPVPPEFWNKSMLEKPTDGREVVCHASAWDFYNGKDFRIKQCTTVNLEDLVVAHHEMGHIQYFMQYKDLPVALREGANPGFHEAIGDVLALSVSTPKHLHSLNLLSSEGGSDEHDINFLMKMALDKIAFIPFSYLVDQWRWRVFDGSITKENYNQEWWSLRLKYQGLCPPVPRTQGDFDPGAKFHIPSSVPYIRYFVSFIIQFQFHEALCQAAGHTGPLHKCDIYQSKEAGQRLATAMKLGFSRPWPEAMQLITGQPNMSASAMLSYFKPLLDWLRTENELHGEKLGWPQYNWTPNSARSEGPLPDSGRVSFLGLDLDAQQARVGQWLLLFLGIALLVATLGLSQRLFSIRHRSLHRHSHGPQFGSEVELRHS
Sequence of Procathepsin L (Homo sapiens) (P07711 114-333 limits assumed): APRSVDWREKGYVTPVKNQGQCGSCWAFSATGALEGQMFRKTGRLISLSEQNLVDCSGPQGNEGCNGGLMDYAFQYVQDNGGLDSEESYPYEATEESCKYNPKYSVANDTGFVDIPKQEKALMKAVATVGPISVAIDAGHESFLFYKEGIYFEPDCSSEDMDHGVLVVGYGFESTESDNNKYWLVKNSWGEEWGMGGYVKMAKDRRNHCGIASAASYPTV
Sequence of Cathepsin D (Homo sapiens) (P07339 65-162 limits assumed): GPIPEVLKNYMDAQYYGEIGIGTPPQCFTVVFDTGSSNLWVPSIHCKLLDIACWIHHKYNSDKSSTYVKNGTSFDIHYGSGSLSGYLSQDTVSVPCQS
Sequence of Cathepsin D (Homo sapiens) (P07339 169-412 limits assumed): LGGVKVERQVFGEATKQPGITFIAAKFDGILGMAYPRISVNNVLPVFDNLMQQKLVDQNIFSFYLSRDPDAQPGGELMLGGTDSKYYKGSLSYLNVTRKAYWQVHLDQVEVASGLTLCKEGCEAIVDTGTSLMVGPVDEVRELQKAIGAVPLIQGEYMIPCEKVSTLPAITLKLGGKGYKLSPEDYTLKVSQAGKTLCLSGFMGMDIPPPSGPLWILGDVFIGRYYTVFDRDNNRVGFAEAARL
T2 sequence (P08684 whole entry): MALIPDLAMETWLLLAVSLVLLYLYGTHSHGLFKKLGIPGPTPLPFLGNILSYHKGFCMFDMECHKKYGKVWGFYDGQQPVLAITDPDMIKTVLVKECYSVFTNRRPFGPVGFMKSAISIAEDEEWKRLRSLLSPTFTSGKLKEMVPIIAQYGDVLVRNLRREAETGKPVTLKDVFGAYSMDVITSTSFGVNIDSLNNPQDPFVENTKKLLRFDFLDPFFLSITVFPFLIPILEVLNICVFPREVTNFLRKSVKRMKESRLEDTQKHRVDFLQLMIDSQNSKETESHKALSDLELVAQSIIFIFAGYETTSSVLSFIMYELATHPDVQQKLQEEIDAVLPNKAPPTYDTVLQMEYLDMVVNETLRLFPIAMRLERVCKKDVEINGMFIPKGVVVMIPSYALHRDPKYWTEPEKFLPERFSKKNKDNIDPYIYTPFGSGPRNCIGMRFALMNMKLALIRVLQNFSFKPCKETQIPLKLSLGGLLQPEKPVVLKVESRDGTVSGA

Row | inhibition [8] [%] | inhibition [9] [%] | inhibition [10] [%] | SMILES | inhibition [1] [%] | inhibition [2] [%] | inhibition [3] [%] | inhibition [4] [%] | inhibition [5] [%] | t1/2 [6] [min] | IC50 [7] [µM] | inhibition (INH) [11] [%]
1 | – | – | – | Cc1ccc(CSc2nc(O)c3c(n2)CCC3)cc1 | 59 | > 10 | < 10 | < 10 | < 10 | – | – | –
2 | – | – | – | Oc1nc(SCc2ccc(Cl)cc2)nc2c1CCC2 | – | > 10 | < 10 | < 10 | < 10 | 6.8 | > 20 | –
3 | < 10 | < 10 | < 10 | Cn1c(=O)n(Cc2ccc(C(=O)O)cc2)c(=O)c2cc(C#CCc3ccccc3)ccc21 | – | – | – | – | – | – | > 2.5 | –
4 | < 10 | < 10 | < 10 | Cc1cc(CNC(=O)c2cc(C(=O)NCc3ccc(F)c(C)c3)ncn2)ccc1F | – | – | – | – | – | – | – | > 10
5 | – | – | – | COC(=O)c1ccc(CSc2nc3c(c(=O)[nH]2)CCC3)cc1 | 38 | > 10 | < 10 | < 10 | < 10 | 1.8 | > 20 | < 50
